The values that follow come from ChEMBL document CHEMBL4020816.

In assay [1] the target is T1, Cannabinoid receptor 1 (Homo sapiens, UniProt P21554). Kind of assay: Displacement of [3H]CP55940 from recombinant human CB1 receptor expressed in beta-galactosidase expressing CHOK1 cell membranes assessed as kinetic rate index by measuring ratio of radioligand binding at 30 mins to 240 mins by scintillation spectrometry. A general note: Loss of bound radioactivity is the signal in a displacement assay; it reports binding, not function.

Assay [2] addresses T1, Cannabinoid receptor 1. The assay is described as follows: Displacement of [3H]CP55940 from recombinant human CB1 receptor expressed in beta-galactosidase expressing CHOK1 cell membranes after 60 mins by scintillation spectrometry.
In assay [3] the target is T1, Cannabinoid receptor 1. Kind of assay: Antagonist activity at recombinant human CB1 receptor expressed in HEK293 cell membranes assessed as inhibition of CP55940-induced [35S]GTPgammaS binding preincubated for 1 hr followed by CP55940 addition and subsequent incubation with [35S]GTPgammaS measured after 30 mins by scintillation spectrometry. Type of assay: functional. The essentials: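 Antagonism was measured by [35S]GTPγS binding at 30 °C on membranes of HEK-293 cells stably expressing recombinant human CB1.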

T1 sequence (P21554 whole entry): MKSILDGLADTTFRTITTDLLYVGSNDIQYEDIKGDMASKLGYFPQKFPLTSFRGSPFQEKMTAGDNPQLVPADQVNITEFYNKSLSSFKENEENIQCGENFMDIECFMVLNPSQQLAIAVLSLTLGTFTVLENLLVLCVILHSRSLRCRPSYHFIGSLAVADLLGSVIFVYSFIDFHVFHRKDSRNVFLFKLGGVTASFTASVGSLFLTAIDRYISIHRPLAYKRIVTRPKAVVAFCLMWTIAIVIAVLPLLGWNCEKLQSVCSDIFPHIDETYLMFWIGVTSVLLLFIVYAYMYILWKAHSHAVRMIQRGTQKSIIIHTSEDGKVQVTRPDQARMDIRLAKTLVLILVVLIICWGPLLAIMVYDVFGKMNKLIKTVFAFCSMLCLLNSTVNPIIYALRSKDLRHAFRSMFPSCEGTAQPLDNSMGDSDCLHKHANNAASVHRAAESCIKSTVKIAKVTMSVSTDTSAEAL

`Cc1c(C(=O)N[C@@H]2CCCC[C@H]2O)nc(-c2ccc(Cl)cc2Cl)n1-c1ccc(OS(=O)(=O)CCC(F)(F)F)cc1`: on Cannabinoid receptor 1 [1], the Ratio was 0.74. At Cannabinoid receptor 1 [2] (read-out: Ki), the Ki was 0.3 nM. Further, on Cannabinoid receptor 1 [3] (read-out: IC50), the IC50 came to 1.7 nM.

Regarding `Cc1c(C(=O)NN2CCCCC2)nc(-c2ccc(Cl)cc2Cl)n1-c1ccc(OS(=O)(=O)CCCC(F)(F)F)cc1`, the Ratio at Cannabinoid receptor 1 [1] is 0.93. In addition, the Ki on Cannabinoid receptor 1 [2] (read-out: Ki) was 0.062 nM. Also, the IC50 at Cannabinoid receptor 1 [3] (read-out: IC50) is 1.2 nM.

As to `Cc1c(C(=O)NN2CCCCC2)nc(-c2ccc(Cl)cc2Cl)n1-c1ccc(OS(=O)(=O)CCC(C)C)cc1`, the Ratio on Cannabinoid receptor 1 [1] was 1.02. In addition, the Ki at Cannabinoid receptor 1 [2] (read-out: Ki) stood at 0.2 nM. Moreover, on Cannabinoid receptor 1 [3] (read-out: IC50), the IC50 stood at 1.3 nM.

For `Cc1c(C(=O)Nc2ccc(C(F)(F)F)cn2)nc(-c2ccc(Cl)cc2Cl)n1-c1ccc(OS(=O)(=O)CCC(F)(F)F)cc1`, the Ratio on Cannabinoid receptor 1 [1] was determined as 1.39. Also, on Cannabinoid receptor 1 [2] (read-out: Ki), the Ki was found to be 0.19 nM. The IC50 at Cannabinoid receptor 1 [3] (read-out: IC50) stood at 0.61 nM.

With `Cc1c(C(=O)N[C@@H]2CCCC[C@@H]2N(C)C)nc(-c2ccc(Cl)cc2Cl)n1-c1ccc(OS(=O)(=O)CCC(F)(F)F)cc1` (racemic), the Ratio at Cannabinoid receptor 1 [1] turned out to be 0.74.

Take `Cc1c(C(=O)N[C@H]2CCCC[C@H]2N)nc(-c2ccc(Cl)cc2Cl)n1-c1ccc(OS(=O)(=O)CCC(F)(F)F)cc1` (racemic): the Ratio at Cannabinoid receptor 1 [1] came out at 0.79. The Ki at Cannabinoid receptor 1 [2] (read-out: Ki) amounted to 0.52 nM. At Cannabinoid receptor 1 [3] (read-out: IC50), the IC50 stood at 7.1 nM.

As for `Cc1ccc(NC(=O)c2nc(-c3ccc(Cl)cc3Cl)n(-c3ccc(OS(=O)(=O)CCC(F)(F)F)cc3)c2C)nc1`, on Cannabinoid receptor 1 [1], the Ratio stood at 0.92. Also, the Ki on Cannabinoid receptor 1 [2] (read-out: Ki) stood at 0.14 nM. Besides, on Cannabinoid receptor 1 [3] (read-out: IC50), the IC50 amounted to 1.7 nM.

On to `Cc1c(C(=O)NN2CCCCC2)nc(-c2ccc(Cl)cc2Cl)n1-c1ccc(OS(=O)(=O)CCC(C)(C)C)cc1`, for which the Ratio on Cannabinoid receptor 1 [1] was determined as 0.73. The Ki at Cannabinoid receptor 1 [2] (read-out: Ki) amounted to 0.6 nM. For the same compound, the IC50 on Cannabinoid receptor 1 [3] (read-out: IC50) was 2.4 nM.

As to `Cc1c(C(=O)NN2CCCCC2)nc(-c2ccc(Cl)cc2Cl)n1-c1ccc(OCCCF)cc1`, the Ratio at Cannabinoid receptor 1 [1] came out at 1.09. Besides, the Ki on Cannabinoid receptor 1 [2] (read-out: Ki) is 0.34 nM; at Cannabinoid receptor 1 [2] (read-out: pKi (converted)), 0.1 nM. Also, the IC50 at Cannabinoid receptor 1 [3] (read-out: IC50) is 6 nM.

Take `Cc1c(C(=O)NC2CCC(O)CC2)nc(-c2ccc(Cl)cc2Cl)n1-c1ccc(OS(=O)(=O)CCC(F)(F)F)cc1` (mixture of isomers): the Ratio at Cannabinoid receptor 1 [1] came out at 0.88. The Ki on Cannabinoid receptor 1 [2] (read-out: Ki) is 0.37 nM. Also, the IC50 at Cannabinoid receptor 1 [3] (read-out: IC50) stood at 3.8 nM.

On to `Cc1c(C(=O)NN2CCCCC2)nc(-c2ccc(Cl)cc2Cl)n1-c1ccc(OCCCC(F)(F)F)cc1`, for which, on Cannabinoid receptor 1 [1], the Ratio was 0.8. In addition, the Ki at Cannabinoid receptor 1 [2] (read-out: Ki) came to 0.32 nM. The IC50 on Cannabinoid receptor 1 [3] (read-out: IC50) was 1.2 nM.

`Cc1c(C(=O)Nc2ccc(F)nc2)nc(-c2ccc(Cl)cc2Cl)n1-c1ccc(OS(=O)(=O)CCC(F)(F)F)cc1`: the Ratio on Cannabinoid receptor 1 [1] is 0.7. In addition, on Cannabinoid receptor 1 [2] (read-out: Ki), the Ki worked out at 0.13 nM. Also, the IC50 on Cannabinoid receptor 1 [3] (read-out: pIC50 (converted)) was 1.26 nM.

`Cc1c(C(=O)NN2CCCC(O)C2)nc(-c2ccc(Cl)cc2Cl)n1-c1ccc(OS(=O)(=O)CCC(F)(F)F)cc1` (racemic): the Ratio at Cannabinoid receptor 1 [1] was determined as 0.71. Moreover, the Ki on Cannabinoid receptor 1 [2] (read-out: Ki) stood at 0.27 nM. Also, the IC50 at Cannabinoid receptor 1 [3] (read-out: IC50) worked out at 2.7 nM.

Regarding `Cc1c(C(=O)NN2CCCCC2)nc(-c2ccc(Cl)cc2Cl)n1-c1ccc(OS(=O)(=O)CCC(F)(F)F)cc1`, at Cannabinoid receptor 1 [1], the Ratio was found to be 1.02. Also, at Cannabinoid receptor 1 [2] (read-out: Ki), the Ki came out at 0.11 nM. Moreover, the IC50 at Cannabinoid receptor 1 [3] (read-out: IC50) worked out at 1.1 nM.

For the compound `Cc1c(C(=O)NN2CCCCC2)nc(-c2ccc(Cl)cc2Cl)n1-c1ccc(OCCC(F)(F)F)cc1`, the Ratio at Cannabinoid receptor 1 [1] is 0.9. On Cannabinoid receptor 1 [2] (read-out: Ki), the Ki stood at 1.26 nM. The IC50 on Cannabinoid receptor 1 [3] (read-out: IC50) stood at 5.6 nM.

For the compound `CCCCS(=O)(=O)Oc1ccc(-n2c(-c3ccc(Cl)cc3Cl)nc(C(=O)NN3CCCCC3)c2C)cc1`, the Ratio at Cannabinoid receptor 1 [1] was 0.77. Also, the Ki on Cannabinoid receptor 1 [2] (read-out: Ki) was found to be 0.18 nM. For the same compound, the IC50 at Cannabinoid receptor 1 [3] (read-out: IC50) amounted to 1.3 nM.

Turning to `Cc1c(C(=O)N[C@@H]2CCCC[C@@H]2O)nc(-c2ccc(Cl)cc2Cl)n1-c1ccc(OS(=O)(=O)CCC(F)(F)F)cc1`, the Ratio at Cannabinoid receptor 1 [1] was determined as 1.06. For the same compound, the Ki on Cannabinoid receptor 1 [2] (read-out: Ki) is 0.027 nM; at Cannabinoid receptor 1 [2] (read-out: pKi (converted)), 0.01 nM. Moreover, the IC50 on Cannabinoid receptor 1 [3] (read-out: IC50) was found to be 1.8 nM.

Turning to `Cc1c(C(=O)Nc2ccc(C(F)(F)F)nc2)nc(-c2ccc(Cl)cc2Cl)n1-c1ccc(OS(=O)(=O)CCC(F)(F)F)cc1`, the Ratio on Cannabinoid receptor 1 [1] turned out to be 1.12. Moreover, at Cannabinoid receptor 1 [2] (read-out: Ki), the Ki was determined as 0.31 nM. In addition, the IC50 at Cannabinoid receptor 1 [3] (read-out: IC50) was 2.2 nM.

On to `CCCS(=O)(=O)Oc1ccc(-n2c(-c3ccc(Cl)cc3Cl)nc(C(=O)NN3CCCCC3)c2C)cc1`, for which, at Cannabinoid receptor 1 [1], the Ratio worked out at 0.59. Moreover, at Cannabinoid receptor 1 [2] (read-out: Ki), the Ki came out at 0.28 nM. For the same compound, the IC50 on Cannabinoid receptor 1 [3] (read-out: IC50) was 1.8 nM.

As to `Cc1c(C(=O)NN2CCCCC2)nc(-c2ccc(Cl)cc2Cl)n1-c1ccc(OS(=O)(=O)CCCF)cc1`, on Cannabinoid receptor 1 [1], the Ratio was 0.88. The Ki at Cannabinoid receptor 1 [2] (read-out: Ki) came to 0.32 nM. Moreover, on Cannabinoid receptor 1 [3] (read-out: IC50), the IC50 is 3.1 nM.

On to `Cc1c(C(=O)N[C@H]2CCC[C@H](O)C2)nc(-c2ccc(Cl)cc2Cl)n1-c1ccc(OS(=O)(=O)CCC(F)(F)F)cc1` (racemic), for which the Ratio on Cannabinoid receptor 1 [1] amounted to 0.89. Besides, on Cannabinoid receptor 1 [2] (read-out: Ki), the Ki was 0.1 nM. Also, the IC50 at Cannabinoid receptor 1 [3] (read-out: IC50) amounted to 1.1 nM.

`Cc1c(C(=O)Nc2ccc(OC(F)(F)F)cc2)nc(-c2ccc(Cl)cc2Cl)n1-c1ccc(OS(=O)(=O)CCC(F)(F)F)cc1`: the Ratio at Cannabinoid receptor 1 [1] came to 1.29. Further, the Ki at Cannabinoid receptor 1 [2] (read-out: Ki) was 0.22 nM; at Cannabinoid receptor 1 [2] (read-out: pKi (converted)) it was 0.501 nM. On Cannabinoid receptor 1 [3] (read-out: IC50), the IC50 is 0.66 nM.
